Experimental data from the RNAGym collection of RNA variant scans (doi:10.1126/science.aae0568).
Fewer inactive variants are shown than the library holds.

B1: tRNA (parent)
chain: GUUCCGUUGGCGUAAUGGUAACGCGUCUCCCUCCUAAGGAGAAGACUGCGGGUUCGAGUCCCGUACGGAACG

Variants of: B1
Assay: yeast fitness relative to wild type (ratio to wild type); higher = fitter; tRNA-Arg(CCU), competitive growth, 37 C, YPD
Summary of the method: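 The tRNA-Arg(CCU) gene variants were made by chemical synthesis with a 3% per-site mutation rate at 69 sites and inserted at the native genomic locus of Saccharomyces cerevisiae. After pooling, the strains were competed in YPD at 37°C for 24 hours in six parallel replicates. Gene amplicons from the start population and each end population were read by 100-nucleotide paired-end sequencing, and Darwinian fitness relative to wild type was taken from genotype frequency changes. Genotypes needed ≥ 100 starting reads, and estimates < 0.5 were set to 0.5.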

| Variant | yeast fitness |
| --- | --- |
| C4G G9A G10C C29A A37G G50U U59G | ≤ 0.5 |
| G41A A45U G56C | 0.546 |
| A36G A43G C62A | 0.553 |
| U19A A37U G68U | ≤ 0.5 |
| A15C G48C G68U | 0.548 |
| A14U G17A G23A | ≤ 0.5 |
| A36G C55G A65G | ≤ 0.5 |
| U8A G44C A57U C62U | ≤ 0.5 |
| C34U A45C | 0.6 |
| C5G C27U C34U G56C | 0.646 |
| G25C C31G C34G C61U A69U | ≤ 0.5 |
| C22G A40C A43U | ≤ 0.5 |
| U13C C22U G38C A57U | ≤ 0.5 |
| U2C U19C A57C | 0.642 |
| C24U C49U U64A | ≤ 0.5 |
| A45U U53A | 0.723 |
| U3A G17A C22U U64C | ≤ 0.5 |
| C5A C31U G68A | 0.639 |
| A15G G17C C34U C60A | ≤ 0.5 |
| A37C G39C C49U | ≤ 0.5 |
| G6A A40U A43C | 0.766 |
| C5U C31G A40G A45G C46G G48A | ≤ 0.5 |
| U19G G44A | 0.953 |
| G25A U28G | 0.762 |

| Variant | yeast fitness |
| --- | --- |
| U3A C4U A70G | 0.59 |
| C22U G48A C55A G58C | ≤ 0.5 |
| C30A G38A A42U | ≤ 0.5 |
| C11U C24G C27G | ≤ 0.5 |
| C22U C29U C49A | ≤ 0.5 |
| G12A A43C | 0.855 |
| C5U G18C C22U G50A G52C | ≤ 0.5 |
| G44C U54C | 0.977 |
| C24U C49U A65U | 0.577 |
| C46U A57G C66A | ≤ 0.5 |
| G12A C46G A57C | ≤ 0.5 |
| A15G A40U A45G | 0.585 |
| U7G C27U G68A | ≤ 0.5 |
| A15G C27G A42G G63A | ≤ 0.5 |
| A21U C34U U35A G39A | 0.594 |
| C4U U16A A40U | 0.666 |
| C55U C62A | 0.627 |
| C33U G63A | 0.614 |
| C11A C29A U32C C66U | ≤ 0.5 |
| G25A C61G | 0.679 |
| U7A U32G U35A | ≤ 0.5 |
| C30U C33A G56C A70C | ≤ 0.5 |
| C24G G50U | 0.544 |
| G10A G23C C61G | ≤ 0.5 |

| Variant | yeast fitness |
| --- | --- |
| G18C C55U G67C | 0.565 |
| G25C A40U C49U | 0.66 |
| C30A A70G | 0.983 |
| C24U C31U G68U | 0.544 |
| G12C U19G G25A C49U U59A U64A | ≤ 0.5 |
| A15U U19A C24A | 0.641 |
| G10C C33A U35C G67C | 0.675 |
| U19C G68A | 0.878 |
| G18C A45U G56U U64A A69C | 0.786 |
| A36C A40G | 0.566 |
| G18A A37U G68C | 0.579 |
| G23A C60A | ≤ 0.5 |
| C5G A43C G48C U64C | ≤ 0.5 |
| G51C C55U | ≤ 0.5 |
| A15U C24G G68A | ≤ 0.5 |
| U3A U35G A43U A57C | ≤ 0.5 |
| G9A C22G C31U | 0.683 |
| G38A G48A A65G | 0.559 |
| G25A U26A C31U G38A A42G A43U | 0.52 |
| G41C C61U | 0.857 |
| U2A C29G C30G C49A G56C C61U | 0.749 |
| C5U C29U A45C C60A | ≤ 0.5 |
| U3G A43G C55A | 0.536 |
| G12C G48A A69U | 0.836 |

| Variant | yeast fitness |
| --- | --- |
| C4U U16C A42G G58A | 0.552 |
| C11U A20U G39A G41C C46A G68A | ≤ 0.5 |
| G9A G12A C22G A43G C46G C66U | ≤ 0.5 |
| G10A A21C A57U | ≤ 0.5 |
| U2C C4U C31A C33U G56C | ≤ 0.5 |
| U7G A15G C27A | 0.567 |
| C31G A57C C61U | ≤ 0.5 |
| C27A A45C | 0.796 |
| U19C C27U C33G C34G G44A G50A G52A | ≤ 0.5 |
| G6A U16A A43C G67C | ≤ 0.5 |
| C4G C30U A40G C60G | ≤ 0.5 |
| G9C C46U C49U | 0.692 |
| A37G G41A | 0.805 |
| U2A U16G C27G C49G G67U | ≤ 0.5 |
| C4U G23A | 0.783 |
| C11G U13C A14G G17A G48C C62U C66G A70G | ≤ 0.5 |
| U2C C30U C33U G63C | ≤ 0.5 |
| G6U C34U | 0.573 |
| U13C A36C C55U G68C | ≤ 0.5 |
| G51A A57G | 0.819 |
| C22U C30U A42G C61A | 0.584 |
| C31U A45U C55U | ≤ 0.5 |
| C5U C34A C55G | ≤ 0.5 |
| A14U U19A C60G A70G | 0.531 |

| Variant | yeast fitness |
| --- | --- |
| C5U A15U C29U C31U C34U | 0.519 |
| A21G G56A A65G C66U | 0.638 |
| G18C G44A G67U | ≤ 0.5 |
| U19A A37U C55G U64A | ≤ 0.5 |
| C4G A15C C46A G67A | ≤ 0.5 |
| A36G A65U G67A | 0.502 |
| A15G C55U | 0.75 |
| U19A C24U U64C | 0.689 |
| C4U C5A C46U | 0.655 |
| C22G U54C | 0.775 |
| U8G A14G A43C | ≤ 0.5 |
| C11G C27U C33U C62G | ≤ 0.5 |
| C5G A21C C24U C33U | ≤ 0.5 |
| C11A U16C U32G C49G C62U | ≤ 0.5 |
| C5U U16C C22G C29G | ≤ 0.5 |
| A42G C46A G68A A70U | 0.568 |
| C22U G52A C60G | 0.503 |
| C49A G68A | 0.64 |
| C4A U7A U8G A45C | ≤ 0.5 |
| C5G U54A | 0.666 |
| U19A C24G C33G C34G A57G | 0.579 |
| C22U U32C C33G C55G | ≤ 0.5 |
| U8C G18A C27G C34A U47A | ≤ 0.5 |
| G17A C61U | 0.924 |

| Variant | yeast fitness |
| --- | --- |
| G23U U28G G50A | ≤ 0.5 |
| A20C C27A C30A C31U G52A | ≤ 0.5 |
| C11A U16C U32G U64G | ≤ 0.5 |
| U7A G44C C49U C61A C62U C66U | ≤ 0.5 |
| U8C C31U G48C C55A C60G A69G | ≤ 0.5 |
| C4U C24G U26A U28G U47C | ≤ 0.5 |
| C5U G6C U19C G25C U28G C62A | 0.747 |
| C24U C31A C34A G56C | ≤ 0.5 |
| C11A C22G C33U C34A G41A A65G | 0.527 |
| C5G G58C | 0.859 |
| A57C G67U | 0.516 |
| G12C A15G G44C A57U | 0.69 |
| C31G C55A | 0.605 |
| U19A G50A G68C | ≤ 0.5 |
| C5U U19A A20U G48A C60A | ≤ 0.5 |
| U35G A70U | 0.674 |
| C60G G67C | 0.574 |
| A20G U35A A40C G52A C60A C61G | 0.6 |
| A21C C30U A36C | ≤ 0.5 |
| U7A A36U A45G U47A | ≤ 0.5 |
| C27A C34G A40G A65G | 0.799 |
| C5G U13C C29U C62U | ≤ 0.5 |
| U2G A40C | 0.698 |
| G9A G25A C49U | 0.773 |

| Variant | yeast fitness |
| --- | --- |
| U19C A20U A57G | 0.695 |
| A14G C31G C33U G38C G58C C66G | ≤ 0.5 |
| C29U A36C | 0.531 |
| A20G C24G | 0.575 |
| G6A U53A G67U G68A | ≤ 0.5 |
| G25A C33A A40G | 0.544 |
| U7C C29U C31A C66G G67U | ≤ 0.5 |
| U2A C4U U28A C30U A57G | 0.688 |
| C5A C27U G38A | 0.565 |
| G9A C46U G67C | 0.633 |
| A14C A20G C22U C30U | ≤ 0.5 |
| G23A C33A C34G | ≤ 0.5 |
| C29A U47C A57C U59A | ≤ 0.5 |
| C4G G17A U26C A40G A70C | 0.793 |
| U2G C31U G48C | 0.6 |
| G9U A21C A42U G44C U53C | ≤ 0.5 |
| A40U U47C | 0.869 |
| A65U G68C | 0.625 |
| G50C U53A A57U A65U | 0.57 |
| A14G A45G | 0.919 |
| A42G G48C | 0.741 |
| C22U G63C G68U | ≤ 0.5 |
| A20G A70U | 1.06 |
